High-throughput results: PubChem BioAssay, several laboratories
Only some compounds are listed: those with a hit (about 2.6% of all), similar ones and a draw of the others.
NR2E3 ag-1: NR2E3 (human) agonism | Q9Y5X4 | GST-NR2E3/biotin-RetCOR TR-FRET, 1536-well | inhibition of corepressor binding, % at 4.78 µM | 0.12% of 320,000 active | AID 2300;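 active means percent inhibition above the cutoff of mean plus 3 SD of all tested compounds, set per screening campaign, cut at about 20% in these data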;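 further: 0% = DMSO wells and 100% = biotin wells as full block of FRET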
Target sequence (Q9Y5X4 whole entry, looked up): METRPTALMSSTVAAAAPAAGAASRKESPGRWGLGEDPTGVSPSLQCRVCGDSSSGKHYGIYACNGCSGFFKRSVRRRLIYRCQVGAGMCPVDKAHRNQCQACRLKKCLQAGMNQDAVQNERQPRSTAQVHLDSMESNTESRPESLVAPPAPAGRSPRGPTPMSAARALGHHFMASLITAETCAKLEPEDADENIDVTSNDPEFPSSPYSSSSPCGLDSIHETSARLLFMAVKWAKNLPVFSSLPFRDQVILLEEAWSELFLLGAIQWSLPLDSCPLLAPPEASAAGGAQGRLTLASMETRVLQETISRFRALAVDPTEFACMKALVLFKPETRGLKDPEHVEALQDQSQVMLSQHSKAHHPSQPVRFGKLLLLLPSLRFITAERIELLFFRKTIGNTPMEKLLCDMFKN
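System: GST-NR2E3 and biotin-RetCOR proteins; probe or stimulus: 7 nM biotin-RetCOR; doses: compound at 4.8 µM, single dose; schedule: Compound–protein incubation for 5 h at 4 °C; detection: time-resolved FRET; read-out: percent inhibition; controls: biotin wells as high control, 0.6% DMSO wells as low control; format: 1536-well plates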
NR2E3 ag-2: agonists of human NR2E3 nuclear receptor | Q9Y5X4 | CHO-S Gal4-NCOR/VP16-NR2E3 two-hybrid, luciferase | inhibition of corepressor binding, % at 3.98 µM | 0.35% of 360,000 active | AID 602229;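 active means inhibition above the mean of all tested compounds plus 3 SD, cut at about 70% in these data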;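 further: 0% = DMSO with NR2E3 transfected cells and 100% = cells lacking NR2E3 construct; higher means lower luciferase signal from less NR2E3 corepressor binding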
rCAG binder: molecules binding r(CAG) RNA repeats; r(CAG) RNA repeat, TO-PRO-1 dye displacement fluorescence; inhibition, % at 3 µM; 1.3% of 370,000 active; AID 651821;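 active means inhibition above the plate cutoff, the mean of all test compounds on that plate plus 3 SD, cut at about 35% in these data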;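 further: 0% = DMSO alone and 100% = 100 µM mitoxantrone as full dye displacement; higher means more dye released from RNA so lower well fluorescence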
NR1D1 modulator: Rev-erb alpha (human) modulation; 0.79% of 370,000 active; P20393; Rev-erbα–FITC-DNA binding, fluorescence polarization, 90 min; activity, % at 10 µM;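 active means activity above about 14%, limit read from the data; passing the limit was not always enough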;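 further: 0% = DMSO wells with 35 nM protein and 100% = DMSO wells with 750 nM protein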
PG9 Ab binder: PG9 antibody binding by small molecule; 0.43% of 360,000 active; TR-FRET gp120-PG9 antibody binding; AID 624416; inhibition, % at 6.7 µM; in the data active means inhibition above about 8.5%
NR2E3 ag confirm: NR2E3 agonism confirmed in two-hybrid assay | shares compounds with NR2E3 ag-2 | CHO-S mammalian two-hybrid NR2E3-NCOR, luciferase luminescence | inhibition, % at 3.98 µM | 51% of 2,300 active;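 active means average inhibition above a cutoff equal to the mean inhibition of all tested compounds plus one SD, cut at about 70% in these data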;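 further: 0% = DMSO in NR2E3 cells and 100% = DMSO in cells lacking NR2E3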
GAL4-VP16 luc: GAL4-VP16 reporter inhibition in NR2E3 agonist counterscreen; CHO-S GAL4-VP16 luciferase reporter, luminescence; inhibition, % at 3.98 µM; 29% of 2,300 active; shares compounds with NR2E3 ag-2;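 active means mean inhibition above a cutoff equal to the average over all tested compounds plus one standard deviation, cut at about 70% in these data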;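 further: luciferase from a UAS reporter driven by GAL4-VP16 transactivation; 0% = DMSO with VP16-transfected cells and 100% = DMSO with cells lacking VP16; higher means less reporter light so more repression of VP16 activity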
rCAG bind conf: r(CAG) RNA repeat binding, confirmation; shares compounds with rCAG binder; TO-PRO-1 dye displacement fluorescence; inhibition, % at 3 µM; 70% of 4,300 active;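 active means inhibition above a per-plate cutoff, the mean inhibition of sample wells plus 3 SD, cut at about 35% in these data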;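 further: loss of TO-PRO-1 fluorescence as compound displaces dye from 1x1 AA loop RNA; 0% = DMSO only wells and 100% = 100 µM mitoxantrone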
dCAG dye counter: counter-screen for rCAG RNA binders: DNA CAG dye complex inhibitors; shares compounds with rCAG binder; d(CAG) DNA oligo TO-PRO-1 dye displacement, fluorescence; inhibition, % at 3 µM; 94% of 4,300 active;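 active means inhibition above its plate's cutoff, the mean test-well inhibition plus 3 SD, cut at about 4.8% in these data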;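 further: 0% = DNA dye mix with DMSO and 100% = 100 µM mitoxantrone; hits displace the dye from DNA and so lower well fluorescence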
Active calls of the source: *; . = no result shown.

SMILES	NR2E3 ag-1	NR2E3 ag-2	rCAG binder	NR1D1 modulator	PG9 Ab binder	NR2E3 ag confirm	GAL4-VP16 luc	rCAG bind conf	dCAG dye counter
Cc1ccc(NS(=O)(=O)c2ccc(-n3cccn3)cc2)c(Br)c1	.	48.7	11.1	11.3	-0.3	61.9	48.5	.	.
COc1ccc(-c2csc(NC(=O)c3ccccc3NS(=O)(=O)c3ccc(C)cc3)n2)cc1	0.3	95.0*	85.4*	-0.1	-0.9	98.2*	84.7*	94.6*	82.4*
Cc1ccc([C@H]2C(C(=O)O)=CC[C@@H](c3ccc(Cl)c(Cl)c3)N2S(=O)(=O)c2ccc(C)cc2)cc1	.	66.6	88.3*	-9.1	-1.6	37.3	26.8	85.2*	53.7*
CCC(=O)Nc1ccc(NC(=O)c2ccc3c(c2)OCO3)cc1	1.3	-2.8	1.1	-1.9	2.3	.	.	.	.
O=C1Nc2ccccc2C1=O	0.0	-6.5	0.4	1.4	0.2	.	.	.	.
COc1ccccc1-c1nc2c3ccccc3nc(=S)n2[nH]1	-2.1	23.1	4.7	3.2	-1.9	.	.	.	.
CCOC(=O)Cc1c(C)nc2c(-c3cccc(Br)c3)c[nH]n2c1=O	-1.6	64.3	72.0*	-3.2	-1.1	47.0	38.4	46.6*	15.4*
COc1cc([C@@H]2CC=C(C(=O)O)[C@H](c3ccc(F)cc3)N2S(=O)(=O)c2ccc(C)cc2)cc(OC)c1OC	1.1	-4.5	29.5	-3.9	0.0	.	.	.	.
COc1ccc(S(=O)(=O)Nc2ccccc2C(=O)Nc2nc(-c3ccc(F)cc3)cs2)cc1OC	0.2	58.8	87.0*	-1.5	0.2	97.1*	83.4*	89.3*	70.7*
CCOC(=O)c1cc(S(=O)(=O)Nc2cccc(OC)c2)cn1C	0.4	53.9	2.8	-1.9	-1.3	25.1	28.1	.	.
Cc1ccc(NC(=O)c2ccccc2NS(=O)(=O)c2ccc(F)cc2)cc1S(=O)(=O)N1CCCCC1	1.3	88.5*	67.5*	1.3	-0.8	98.0*	91.8*	83.1*	52.3*
CC(O)CC(=O)OC[C@]12CC[C@H]3[C@@](C)(CC[C@H]4C(C)(C)CCC[C@]34C)[C@@H]1CC(C1=CC(=O)OC1O)O2 (stereo not given in full)	.	66.9	13.4	-2.1	-0.1	65.8	24.0	.	.
CCN1/C(=C/c2ccc3ccccc3[n+]2CCCS(=O)(=O)[O-])C=Cc2cc(C)ccc21	.	-6.2	3.1	-9.0	-9.4	.	.	.	.
CCCC[C@@H]1C=C(C(=O)O)[C@H](c2ccc(Cl)c(Cl)c2)N1S(=O)(=O)c1ccc(C)cc1	.	85.4*	79.9*	3.6	1.7	33.0	36.6	69.3*	33.9*
CN(c1ccccc1)c1ccc(/C=C(/CCC(=O)O)c2nc3ccccc3s2)cc1[N+](=O)[O-]	.	67.4	77.3*	-4.5	0.7	26.2	43.8	82.2*	42.9*
CC(=O)C1=CCC(c2ccc(Br)cc2)N(S(=O)(=O)c2ccc(C)cc2)C1 (stereo not given)	.	4.9	3.5	-3.8	-2.0	.	.	.	.
Cc1ccc(S(=O)(=O)N2[C@@H](c3ccc(Cl)cc3)C(C(=O)O)=CC[C@H]2c2ccc(Cl)cc2)cc1	-1.2	61.8	82.1*	2.7	1.4	24.2	22.1	84.0*	53.4*
O=C(Nc1ccc(OC(F)(F)F)cc1)N1CCc2nc(NCc3cccc(Oc4ccccc4)c3)ncc2C1	.	61.6	7.3	2.8	0.8	20.7	46.5	.	.
COC(=O)c1c(NC(=O)CCC(=O)O)sc(Cc2ccccc2)c1C	4.3	-18.9	32.5	-4.3	-0.5	.	.	.	.
O=S(=O)(Nc1ccc(Cl)cc1NS(=O)(=O)c1ccccc1)c1ccccc1	.	81.7*	80.5*	-7.3	0.2	95.2*	65.2	72.8*	37.7*
C=CCn1c(SCC(=O)Nc2sccc2C(N)=O)nc2ccc(Cl)cc2c1=O	-1.4	69.5	6.9	2.7	-2.0	35.3	50.2	.	.
C=CCC12C=C(OC)C(=O)C(C1=O)C(c1ccc(OC)cc1)C2C (stereo not given)	.	.	1.5	-8.9	.	.	.	.	.
CC1(C(=O)NS(=O)(=O)c2ccc3ccccc3c2)CCN1C(=O)Cc1ccc(-c2ccccc2)cc1 (stereo not given)	.	47.6	81.3*	-3.2	-1.5	11.4	6.2	76.6*	36.0*
COc1ccc(CN2C[C@H](COCc3ccccc3)Oc3cccc(N4CCCC4)c3S2(=O)=O)cc1	.	.	8.1	1.8	0.1	.	.	.	.
CCc1ccc([C@H]2C(C(=O)O)=C[C@@H](CC3CCCC3)N2S(=O)(=O)c2ccc(C)cc2)cc1	.	57.3	75.9*	-2.9	-2.3	6.6	2.6	62.2*	25.9*
SMILES	NR2E3 ag-1	NR2E3 ag-2	rCAG binder	NR1D1 modulator	PG9 Ab binder	NR2E3 ag confirm	GAL4-VP16 luc	rCAG bind conf	dCAG dye counter
Cc1ccc(S(=O)(=O)Nc2ccccc2NS(=O)(=O)c2ccc(C)cc2)cc1	.	48.1	70.7*	-5.7	1.0	45.6	20.4	55.9*	19.8*
O=C(CCCN1C(=O)C(=Cc2ccc3c(c2)OCO3)SC1=S)Nc1ccc(C(=O)O)c(O)c1	.	50.0	76.6*	-3.9	-3.7	8.2	65.8	78.0*	45.1*
N=C1SC(c2ccccc2)C(=O)N1c1ncc(Cc2ccccc2)s1 (stereo not given)	0.4	70.7*	44.6*	0.3	0.5	-64.3	-15.2	56.6*	19.0*
Cc1ccc([C@@H]2CC=C(C(=O)O)[C@H](c3ccc(Br)cc3)N2S(=O)(=O)c2ccccc2C)cc1	.	63.6	85.8*	-5.2	-0.4	15.7	2.9	81.4*	47.5*
Cc1ccccc1S(=O)(=O)N1[C@@H](c2ccc(Br)cc2)C(C(=O)O)=CC[C@H]1c1ccc(Cl)cc1	.	78.8*	87.9*	-10.3	-0.6	38.0	14.5	83.8*	56.6*
COc1ccc(N(C)S(=O)(=O)c2cccc(C(=O)NCc3ccc(C)cc3)c2)cc1	4.1	-12.3	-2.1	9.7	-3.1	.	.	.	.
C=CC(=O)N1C/C(=C/c2ccc(F)cc2)C(=O)/C(=C\c2ccc(F)cc2)C1	.	58.5	1.8	-2.8	0.1	55.3	35.8	.	.
O=C(Nc1ccccc1C(=O)Nc1nnc(C(F)(F)F)s1)c1ccccc1	1.5	72.0*	37.9*	0.6	-0.8	99.3*	93.5*	72.4*	32.9*
O=C(Nc1cccc(S(=O)(=O)N2CCCCC2)c1)c1ccccc1NS(=O)(=O)c1ccc(F)cc1	-1.2	85.5*	61.1*	0.9	-1.8	98.0*	70.6*	75.7*	35.5*
CCCCCCCCN1C(=O)[C@@H](CC(=O)NCc2ccc(OC)c(OC)c2)C[C@@]2(C(=O)OC)C1=C[C@H](C(C)(C)C)O[C@@H]2C	.	.	10.3	0.6	-0.7	.	.	.	.
